Test results reported in ChEMBL document CHEMBL1131382, “Structure-activity relationship of new growth inhibitors of Trypanosoma cruzi” (J Med Chem, 1998).

Assays:
Trypanosoma cruzi [1] = test: Concentration required to inhibit proliferation of the epimastigote form of Trypanosoma cruzi; type: functional, organism-based
Procedure, shortened: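 T. cruzi epimastigotes (Y strain) at 28 °C in brain–heart infusion (37 g/L) with hemin (20 mg/L) and 10% newborn calf serum; inoculum (2–3) × 10⁶ cells/mL, 1 mL. Drugs at 1, 10, 50 and 100 μg/mL, each in quadruplicate, with a drug-free control. Growth read as absorbance at 600 nm; percent inhibition from the change in absorbance of drug-treated versus control cultures between start and end.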

Trypanosoma cruzi [2] = test: Growth inhibition of the intracellular Trypanosoma cruzi was measured by counting percentage of myoblasts with Trypanosoma cruzi parasite after 72 hr at the concentration of 1.0 (ug/mL); type: functional
Trypanosoma cruzi [3] = test: Growth inhibition of the intracellular Trypanosoma cruzi was measured by no. of parasites per 100 myoblasts (T. cruzi ) after 72 hr at the concentration of 1.0 (ug/mL); type: functional
Trypanosoma cruzi [4] = test: Growth inhibition of the intracellular Trypanosoma cruzi was measured by counting percentage of myoblasts with Trypanosoma cruzi parasite after 72 hr (absence of compound); type: functional
Trypanosoma cruzi [5] = test: Growth inhibition of the intracellular Trypanosoma cruzi was measured by no. of parasites per 100 myoblasts (T. cruzi ) after 72 hr (absence of compound); type: functional
Trypanosoma cruzi [6] = test: Growth inhibition of the intracellular Trypanosoma cruzi was measured by no. of parasites per 100 myoblasts (T. cruzi ) after 48 hr at the concentration of 1.0 (ug/mL); type: functional
Trypanosoma cruzi [7] = test: Growth inhibition of the intracellular Trypanosoma cruzi was measured by counting percentage of myoblasts with Trypanosoma cruzi parasite after time gap of 72h( absence of compound); type: functional
Trypanosoma cruzi [8] = test: Growth inhibition of the intracellular Trypanosoma cruzi was measured by no. of parasites per 100 myoblasts (T. cruzi ) after time gap of 72 hr at the concentration of 5.0 ug/mL; type: functional
Trypanosoma cruzi [9] = test: Growth inhibition of the intracellular Trypanosoma cruzi was measured by no. of parasites per 100 myoblasts (T. cruzi ) after 72 hr at the concentration of 0.1 (ug/mL); type: functional
Trypanosoma cruzi [10] = test: Growth inhibition of the intracellular Trypanosoma cruzi was measured by no. of parasites per 100 myoblasts (T. cruzi ) after time gap of 48 hr (with out compound); type: functional
Trypanosoma cruzi [11] = test: Growth inhibition of the intracellular Trypanosoma cruzi was measured by counting no. of parasites per 100 myoblasts (T. cruzi ) after 24 h (absence of compound); type: functional
Trypanosoma cruzi [12] = test: Growth inhibition of the intracellular Trypanosoma cruzi was measured by counting percentage of myoblasts with Trypanosoma cruzi parasite after time gap of 48 hr at the concentration of 5.0 ug/mL; type: functional
Trypanosoma cruzi [13] = test: Growth inhibition of the intracellular Trypanosoma cruzi was measured by counting percentage of myoblasts with Trypanosoma cruzi parasite after time gap of 72 hr at the concentration of 1.0 ug/mL; type: functional
Trypanosoma cruzi [14] = test: Growth inhibition of the intracellular Trypanosoma cruzi was measured by counting percentage of myoblasts with Trypanosoma cruzi parasite after time gap of 72 hr at the concentration of 5.0 ug/mL; type: functional
Trypanosoma cruzi [15] = test: Growth inhibition of the intracellular Trypanosoma cruzi was measured by counting percentage of myoblasts with Trypanosoma cruzi parasite after 48 hr (absence of compound); type: functional
Trypanosoma cruzi [16] = test: Growth inhibition of the intracellular Trypanosoma cruzi was measured by no. of parasites per 100 myoblasts (T. cruzi ) after 72 hr at the concentration of 0.5 (ug/mL); type: functional
Trypanosoma cruzi [17] = test: Growth inhibition of the intracellular Trypanosoma cruzi was measured by no. of parasites per 100 myoblasts (T. cruzi ) after 48 hr at the concentration of 0.1 (ug/mL); type: functional
Trypanosoma cruzi [18] = test: Growth inhibition of the intracellular Trypanosoma cruzi was measured by counting percentage of myoblasts with Trypanosoma cruzi parasite after time gap of 48 hr at the concentration of 1.0 ug/mL; type: functional
Trypanosoma cruzi [19] = test: Growth inhibition of the intracellular Trypanosoma cruzi was measured by no. of parasites per 100 myoblasts (T. cruzi ) after time gap of 48 hr at the concentration of 2.5 ug/mL; type: functional
Trypanosoma cruzi [20] = test: Growth inhibition of the intracellular Trypanosoma cruzi was measured by no. of parasites per 100 myoblasts (T. cruzi ) after time gap of 48 hr at the concentration of 1.0 ug/mL; type: functional
Trypanosoma cruzi [21] = test: Growth inhibition of the intracellular Trypanosoma cruzi was measured by counting percentage of myoblasts with Trypanosoma cruzi parasite after 48 hr at the concentration of 1.0 (ug/mL); type: functional
Trypanosoma cruzi [22] = test: Growth inhibition of the intracellular Trypanosoma cruzi was measured by counting percentage of myoblasts with Trypanosoma cruzi parasite after time gap of 72 hr at the concentration of 2.5 ug/mL; type: functional
Trypanosoma cruzi [23] = test: Growth inhibition of the intracellular Trypanosoma cruzi was measured by counting percentage of myoblasts with Trypanosoma cruzi parasite after 48 hr at the concentration of 0.5 (ug/mL); type: functional
Trypanosoma cruzi [24] = test: Growth inhibition of the intracellular Trypanosoma cruzi was measured by counting no. of parasites per 100 myoblasts (T. cruzi ) after 48 hr (absence of compound); type: functional
Trypanosoma cruzi [25] = test: Growth inhibition of the intracellular Trypanosoma cruzi was measured by no. of parasites per 100 myoblasts (T. cruzi ) after 48 hr at the concentration of 0.5 (ug/mL); type: functional
Trypanosoma cruzi [26] = test: Growth inhibition of the intracellular Trypanosoma cruzi was measured by counting percentage of myoblasts with Trypanosoma cruzi parasite after 72 hr at the concentration of 0.1 (ug/mL); type: functional
Trypanosoma cruzi [27] = test: Growth inhibition of the intracellular Trypanosoma cruzi was measured by no. of parasites per 100 myoblasts (T. cruzi ) after time gap of 48 hr at the concentration of 5.0 ug/mL; type: functional
Trypanosoma cruzi [28] = test: Growth inhibition of the intracellular Trypanosoma cruzi was measured by counting percentage of myoblasts with Trypanosoma cruzi parasite after time gap of 48 hr (with out compound); type: functional
Trypanosoma cruzi [29] = test: Growth inhibition of the intracellular Trypanosoma cruzi was measured by counting percentage of myoblasts with Trypanosoma cruzi parasite after time gap of 48 hr at the concentration of 2.5 ug/mL; type: functional
Trypanosoma cruzi [30] = test: Growth inhibition of the intracellular Trypanosoma cruzi was measured by counting percentage of myoblasts with Trypanosoma cruzi parasite after 24 hr (absence of compound); type: functional
Trypanosoma cruzi [31] = test: Growth inhibition of the intracellular Trypanosoma cruzi was measured by no. of parasites per 100 myoblasts (T. cruzi ) after time gap of 72 hr (absence of compound); type: functional
Trypanosoma cruzi [32] = test: Growth inhibition of the intracellular Trypanosoma cruzi was measured by counting percentage of myoblasts with Trypanosoma cruzi parasite after time gap of 24 hr (with out compound); type: functional
Trypanosoma cruzi [33] = test: Growth inhibition of the intracellular Trypanosoma cruzi was measured by counting percentage of myoblasts with Trypanosoma cruzi parasite after 48 hr at the concentration of 0.1 (ug/mL); type: functional
Trypanosoma cruzi [34] = test: Growth inhibition of the intracellular Trypanosoma cruzi was measured by no. of parasites per 100 myoblasts (T. cruzi ) after time gap of 72 hr at the concentration of 1.0 ug/mL; type: functional
Trypanosoma cruzi [35] = test: Growth inhibition of the intracellular Trypanosoma cruzi was measured by no. of parasites per 100 myoblasts (T. cruzi ) after time gap of 24 hr (with out compound); type: functional
Trypanosoma cruzi [36] = test: Growth inhibition of the intracellular Trypanosoma cruzi was measured by no. of parasites per 100 myoblasts (T. cruzi ) after time gap of 72 hr at the concentration of 2.5 ug/mL; type: functional
Trypanosoma cruzi [37] = test: Growth inhibition of the intracellular Trypanosoma cruzi was measured by counting percentage of myoblasts with Trypanosoma cruzi parasite after 72 hr at the concentration of 0.5 (ug/mL); type: functional

CC(C)COC(=O)SCCOc1ccc(Oc2ccccc2)cc1
IC50 (Trypanosoma cruzi [1]): 19.1 µM

C=CCOc1ccc(Oc2ccccc2)cc1I
IC50 (Trypanosoma cruzi [1]): 91 µM

C=CCOc1ccc(Oc2ccccc2)cc1
IC50 (Trypanosoma cruzi [1]): 221 µM

c1ccc(Oc2ccc(OCC3CS3)cc2)cc1 (stereo not given)
IC50 (Trypanosoma cruzi [1]): 3.9 µM

C=CCOc1ccc(Oc2ccc([N+](=O)[O-])cc2)cc1
IC50 (Trypanosoma cruzi [1]): 230 µM

C=CCOc1ccc(Oc2ccccc2)cc1Cl
IC50 (Trypanosoma cruzi [1]): > 250 µM

Brc1cc(Oc2ccccc2)ccc1OCCOC1CCCCO1 (stereo not given)
IC50 (Trypanosoma cruzi [1]): 67 µM

CCOC(=O)SCCOc1ccc(Oc2ccccc2)cc1
IC50 (Trypanosoma cruzi [1]): 15.1 µM

C=CCSC(=S)OCCOc1ccc(Oc2ccccc2)cc1
IC50 (Trypanosoma cruzi [1]): 96.1 µM

N#CSCCOc1ccc(Oc2ccccc2)cc1
Myoblasts with parasites (Trypanosoma cruzi [2]): 15% | R (Trypanosoma cruzi [3]): 63.5% | Myoblasts with parasites (Trypanosoma cruzi [4]): 27.5% | R (Trypanosoma cruzi [5]): 578.5% | R (Trypanosoma cruzi [6]): 69.3% | Myoblasts with parasites (Trypanosoma cruzi [7]): 24.8% | R (Trypanosoma cruzi [8]): 28% | R (Trypanosoma cruzi [9]): 238% | R (Trypanosoma cruzi [10]): 270.5% | R (Trypanosoma cruzi [11]): 91.8% | Myoblasts with parasites (Trypanosoma cruzi [12]): 19.8% | Myoblasts with parasites (Trypanosoma cruzi [13]): 16.3% | Myoblasts with parasites (Trypanosoma cruzi [14]): 8.3% | Myoblasts with parasites (Trypanosoma cruzi [15]): 21.5% | R (Trypanosoma cruzi [16]): 124.5% | R (Trypanosoma cruzi [17]): 218% | Myoblasts with parasites (Trypanosoma cruzi [18]): 20.5% | R (Trypanosoma cruzi [19]): 57% | R (Trypanosoma cruzi [20]): 59.3% | Myoblasts with parasites (Trypanosoma cruzi [21]): 19.3% | Myoblasts with parasites (Trypanosoma cruzi [22]): 17% | Myoblasts with parasites (Trypanosoma cruzi [23]): 18.3% | IC50 (Trypanosoma cruzi [1]): 2.2 µM | R (Trypanosoma cruzi [24]): 239.5% | R (Trypanosoma cruzi [25]): 98% | Myoblasts with parasites (Trypanosoma cruzi [26]): 15.5% | R (Trypanosoma cruzi [27]): 48% | Myoblasts with parasites (Trypanosoma cruzi [28]): 31.5% | Myoblasts with parasites (Trypanosoma cruzi [29]): 20.3% | Myoblasts with parasites (Trypanosoma cruzi [30]): 26% | R (Trypanosoma cruzi [31]): 733.5% | Myoblasts with parasites (Trypanosoma cruzi [32]): 38% | Myoblasts with parasites (Trypanosoma cruzi [33]): 22% | R (Trypanosoma cruzi [34]): 85.5% | R (Trypanosoma cruzi [35]): 85% | R (Trypanosoma cruzi [36]): 76.3% | Myoblasts with parasites (Trypanosoma cruzi [37]): 12.5%

C=CCOc1ccc(Oc2ccccc2)cc1NC(C)=O
IC50 (Trypanosoma cruzi [1]): 97 µM

C=CCOc1ccc(Sc2ccccc2)cc1
IC50 (Trypanosoma cruzi [1]): 324 µM

c1ccc(COc2ccc(OCCOC3CCCCO3)cc2)cc1 (stereo not given)
IC50 (Trypanosoma cruzi [1]): 121 µM

CCSC(=O)OC/C=C(\C)CCC=C(C)C
IC50 (Trypanosoma cruzi [1]): 298 µM

C=CCOc1ccc(Oc2ccc(C(=O)c3ccccc3)cc2)cc1
IC50 (Trypanosoma cruzi [1]): > 330 µM

CCOC(=S)SCCOc1ccc(Oc2ccccc2)cc1
IC50 (Trypanosoma cruzi [1]): 41.9 µM

c1ccc(Cc2ccc(OCCOC3CCCCO3)cc2)cc1 (stereo not given)
IC50 (Trypanosoma cruzi [1]): 282 µM

C=CCOc1ccc(Cl)cc1Cl
IC50 (Trypanosoma cruzi [1]): 282 µM

Brc1ccc(Oc2ccc(OCCOC3CCCCO3)cc2)cc1 (stereo not given)
IC50 (Trypanosoma cruzi [1]): 85 µM

C=CCOc1ccc(Oc2ccc(C(C)=O)cc2)cc1
IC50 (Trypanosoma cruzi [1]): 300 µM

C=CCOc1ccc(Oc2ccccc2)cc1Br
IC50 (Trypanosoma cruzi [1]): 182 µM

C=CCOc1ccc(Oc2ccccc2)cc1[N+](=O)[O-]
IC50 (Trypanosoma cruzi [1]): 185 µM

CCSC(=O)SCCOc1ccc(Oc2ccccc2)cc1
IC50 (Trypanosoma cruzi [1]): 37.7 µM

N#CSCCCOc1ccc(Oc2ccccc2)cc1
IC50 (Trypanosoma cruzi [1]): 3.5 µM

CCNC(=O)SCCOc1ccc(Oc2ccccc2)cc1
IC50 (Trypanosoma cruzi [1]): 17 µM

CCSC(=O)OC/C=C(\C)CCC1OC1(C)C (stereo not given)
IC50 (Trypanosoma cruzi [1]): > 380 µM

Clc1ccc(OCCOC2CCCCO2)c(Cl)c1 (stereo not given)
IC50 (Trypanosoma cruzi [1]): 93 µM

CC1CS(=O)(=O)CCN1/N=C/c1ccc([N+](=O)[O-])o1 (stereo not given) [NIFURTIMOX]
Myoblasts with parasites (Trypanosoma cruzi [2]): 12.5% | R (Trypanosoma cruzi [3]): 70.5% | Myoblasts with parasites (Trypanosoma cruzi [4]): 20% | R (Trypanosoma cruzi [5]): 321% | R (Trypanosoma cruzi [6]): 64.5% | R (Trypanosoma cruzi [11]): 80.25% | Myoblasts with parasites (Trypanosoma cruzi [15]): 16.25% | Myoblasts with parasites (Trypanosoma cruzi [21]): 14% | IC50 (Trypanosoma cruzi [1]): 8.6 µM | R (Trypanosoma cruzi [24]): 155% | Myoblasts with parasites (Trypanosoma cruzi [30]): 34.5%

N#CSCCOc1ccc(OCc2ccccc2)cc1
IC50 (Trypanosoma cruzi [1]): 8.1 µM

C=CCOc1ccc(Oc2ccc(Br)cc2)cc1
IC50 (Trypanosoma cruzi [1]): > 250 µM

C/C=C/Oc1ccc(Oc2ccccc2)cc1
IC50 (Trypanosoma cruzi [1]): > 440 µM

Clc1cc(Oc2ccccc2)ccc1OCCOC1CCCCO1 (stereo not given)
IC50 (Trypanosoma cruzi [1]): 143 µM

N#CSCCOc1ccc(Cc2ccccc2)cc1
IC50 (Trypanosoma cruzi [1]): 13.4 µM

C=CCOc1ccc(Oc2ccc(Cl)cc2)cc1
IC50 (Trypanosoma cruzi [1]): > 250 µM
